Laboratory results as given in ChEMBL document CHEMBL4402593, “Fragment-Based Design of Mycobacterium tuberculosis InhA Inhibitors” (J Med Chem, 2020).
pIC50: −log10 of the molar value. Activity calls are given as the source filed them. The calls are words filed in the database; no cut-off is given here.

Tests used:
[1] = biological target: T1, Enoyl-[acyl-carrier-protein] reductase [NADH] (Mycobacterium tuberculosis) (UniProt P9WGR1); test: Binding affinity to hexahistidine-SUMO tagged Mycobacterium tuberculosis InhA expressed in Escherichia coli BL21(DE3) at 1 mM in presence of 0.5 mM NAD+ by CPMG NMR analysis
T1 sequence (whole entry): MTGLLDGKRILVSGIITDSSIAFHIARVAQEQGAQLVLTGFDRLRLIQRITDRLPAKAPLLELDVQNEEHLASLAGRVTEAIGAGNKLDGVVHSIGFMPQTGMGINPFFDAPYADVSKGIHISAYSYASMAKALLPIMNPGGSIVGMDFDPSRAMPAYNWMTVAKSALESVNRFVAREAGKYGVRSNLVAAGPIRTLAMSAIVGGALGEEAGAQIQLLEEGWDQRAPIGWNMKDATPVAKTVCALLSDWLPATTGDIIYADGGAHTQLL
Procedure, shortened: (§1)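 Ligand-observed NMR binding (CPMG T2 relaxation, WaterLOGSY, STD): 20 μM InhA (His6-SUMO tag removed by Ulp1, then gel-filtered) with 0.5 mM NAD+ and fragment at 1 mM. All three techniques were run on each fragment to validate thermal-shift hits.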

[2] = biological target: T1, Enoyl-[acyl-carrier-protein] reductase [NADH] (Mycobacterium tuberculosis); test: (§2) Inhibition of hexahistidine-SUMO tagged Mycobacterium tuberculosis InhA expressed in Escherichia coli BL21(DE3) at 2 mM preincubated for 10 mins with NADH before addition of 2-trans-octanoyl-CoA as substrate and measured after 20 mins by NADH oxidation detection based colorimetric assay relative to control
Procedure, shortened: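 InhA 100 nM in PIPES pH 7.5/NaCl/EDTA was preincubated 10 min with 0.25 mM NADH and fragment (1% DMSO). Reaction started with 1.5 mM 2-trans-octanoyl-CoA. A340 decrease was followed for 20 min.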

[3] = biological target: T1, Enoyl-[acyl-carrier-protein] reductase [NADH] (Mycobacterium tuberculosis); test: Binding affinity to hexahistidine-SUMO tagged Mycobacterium tuberculosis InhA expressed in Escherichia coli BL21(DE3) at 1 mM in presence of 0.5 mM NAD+ by NMR spectroscopy; procedure, shortened: as §1
[4] = biological target: T1, Enoyl-[acyl-carrier-protein] reductase [NADH] (Mycobacterium tuberculosis); test: Binding affinity to hexahistidine-SUMO tagged Mycobacterium tuberculosis InhA expressed in Escherichia coli BL21(DE3) at 1 mM in presence of 0.5 mM NAD+ by WaterLOGSY NMR analysis; procedure, shortened: as §1
[5] = biological target: T1, Enoyl-[acyl-carrier-protein] reductase [NADH] (Mycobacterium tuberculosis); test: Inhibition of InhA in Mycobacterium tuberculosis H37Ra assessed as reduction in mycolic acids synthesis by measuring FAME level at 200 uM incubated for 48 hrs using [14C]acetate by TLC based metabolic labeling assay relative to control
Procedure, shortened: (§3)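 H37Ra in 7H9/ADC/Tween 80 at OD600 0.290 received compound at 200 μM final (1% DMSO), with isoniazid 40 μM as control. After 24 h, 14C acetate (0.5 μCi/mL) was added for a further 24 h. FAMEs and MAMEs were prepared from whole cells, loaded normalised to OD600, separated by TLC, and detected by autoradiography.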

[6] = biological target: T1, Enoyl-[acyl-carrier-protein] reductase [NADH] (Mycobacterium tuberculosis); test: Inhibition of InhA in Mycobacterium tuberculosis H37Ra assessed as reduction in mycolic acids synthesis by measuring MAME level at 200 uM incubated for 48 hrs using [14C]acetate by TLC based metabolic labeling assay relative to control; procedure, shortened: as §3
[7] = biological target: T1, Enoyl-[acyl-carrier-protein] reductase [NADH] (Mycobacterium tuberculosis); test: Inhibition of InhA in Mycobacterium tuberculosis H37Ra assessed as decrease in trehalose dimycolates level at 200 uM incubated for 48 hrs using [14C]acetate by TLC based metabolic labeling assay relative to control
Procedure, shortened: (§4)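 H37Ra was grown statically at 37 °C in 7H9/ADC/0.05% Tween 80 to OD600 0.290. Compound was added at 200 μM final (1% DMSO), with isoniazid 40 μM as control inhibitor. After 24 h shaking, 14C acetate (0.5 μCi/mL) was added for another 24 h. Total lipids were extracted with chloroform/methanol and washed biphasically. TLC in chloroform/methanol/water 20:4:0.5, then autoradiography.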

[8] = biological target: T2, Enoyl-[acyl-carrier-protein] reductase [NADH] (Mycobacterium tuberculosis, UniProt P9WGR1); test: Inhibition of hexahistidine-SUMO tagged Mycobacterium tuberculosis InhA expressed in Escherichia coli BL21(DE3) at preincubated for 10 mins with NADH before addition of 2-trans-octanoyl-CoA as substrate and measured after 20 mins by NADH oxidation detection based colorimetric assay
T2 sequence (P9WGR1 whole entry): T1 sequence (whole entry)

[9] = biological target: T1, Enoyl-[acyl-carrier-protein] reductase [NADH] (Mycobacterium tuberculosis); test: Inhibition of InhA in Mycobacterium tuberculosis H37Ra assessed as accumulation of trehalose monomycolates at 200 uM incubated for 48 hrs using [14C]acetate by TLC based metabolic labeling assay relative to control; procedure, shortened: as §4
[10] = biological target: T1, Enoyl-[acyl-carrier-protein] reductase [NADH] (Mycobacterium tuberculosis); test: as §2, with “at 0.1” for “at 2”
Procedure, shortened: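 Percent inhibition at 100 μM: tag-cleaved InhA (100 nM) in 30 mM PIPES pH 7.5, 50 mM NaCl, 0.1 mM EDTA was preincubated 10 min at room temperature with 0.25 mM NADH and compound (1% DMSO). Reaction started with 1.5 mM 2-trans-octanoyl-CoA final. NADH oxidation was read at 340 nm for 20 min.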

**Q.** Which results are given for O=C(O)CCc1cccc(Cl)c1?
**A.** Activity [1]: Active; inhibition [2]: inactive; Activity [3]: Active; Activity [4]: Active

**Q.** NNC(=O)c1ccncc1 was tested. Which inhibition [5] did it give?
**A.** The inhibition was 100%.

**Q.** And the inhibition [6]?
**A.** The inhibition was 100%.

**Q.** Which results are given for NCc1cccc(NS(=O)(=O)c2cc3ccccc3o2)c1?
**A.** inhibition [7]: inactive; pIC50 [8]: 4.66; inhibition [5]: inactive; inhibition [9]: inactive; inhibition [6]: inactive

**Q.** How did the Activity [1] turn out when O=C(O)/C=C/c1cccc(C(F)(F)F)c1 was run?
**A.** The Activity was “Active”.

**Q.** And the Activity [3]?
**A.** Its Activity is “Active”.

**Q.** And the Activity [4]?
**A.** The Activity was “Active”.

**Q.** What does the source list for O=C(O)c1ccccc1C(=O)c1ccc(Cl)c([N+](=O)[O-])c1?
**A.** Activity [1]: Active; inhibition [2]: inactive; Activity [3]: Active; Activity [4]: Active

**Q.** With NCc1cccc(NS(=O)(=O)c2cc3ccccc3s2)c1 as the molecule, how does the inhibition [7] read?
**A.** Its inhibition is “inactive”.

**Q.** What about the inhibition [5] of the same molecule?
**A.** Its inhibition is “inactive”.

**Q.** And the inhibition [9]?
**A.** Its inhibition is “inactive”.

**Q.** And the inhibition [6]?
**A.** Its inhibition is “inactive”.

**Q.** How did the inhibition [7] turn out when Cc1c(S(=O)(=O)Nc2cccc(CN)c2)sc2ccc(F)cc12 was run?
**A.** Its inhibition is “inactive”.

**Q.** And the inhibition [5]?
**A.** The inhibition was “inactive”.

**Q.** What about the inhibition [9] of the same molecule?
**A.** Its inhibition is “inactive”.

**Q.** What about the inhibition [6] of the same molecule?
**A.** The inhibition was “inactive”.

**Q.** NCc1cccc(NS(=O)(=O)/C=C/c2cccc(C(F)(F)F)c2)c1 was tested. Which inhibition [7] did it give?
**A.** Its inhibition is “Active”.

**Q.** What about the inhibition [5] of the same molecule?
**A.** The inhibition was “Active”.

**Q.** What about the inhibition [9] of the same molecule?
**A.** The inhibition was “Active”.

**Q.** And the inhibition [6]?
**A.** The inhibition was “Active”.

**Q.** For O=C(O)c1ccccc1-n1cccn1, which Activity [1] is on record?
**A.** Its Activity is “Active”.

**Q.** And the inhibition [2]?
**A.** Its inhibition is “inactive”.

**Q.** What about the Activity [3] of the same molecule?
**A.** The Activity was “Active”.

**Q.** And the Activity [4]?
**A.** Its Activity is “Active”.

**Q.** Cc1c(S(=O)(=O)Nc2cccc(CN)c2)sc2ccc(Cl)cc12 was tested. Which inhibition [7] did it give?
**A.** Its inhibition is “inactive”.

**Q.** What about the inhibition [5] of the same molecule?
**A.** Its inhibition is “inactive”.

**Q.** What about the inhibition [9] of the same molecule?
**A.** The inhibition was “inactive”.

**Q.** What about the inhibition [6] of the same molecule?
**A.** Its inhibition is “inactive”.

**Q.** How did the inhibition [10] turn out when NC(=O)c1cccc(NS(=O)(=O)/C=C/c2cccc(C(F)(F)F)c2)c1 was run?
**A.** Its inhibition is 0%.

**Q.** What does the source list for NCc1ccc(NS(=O)(=O)/C=C/c2cccc(C(F)(F)F)c2)cc1?
**A.** inhibition [7]: inactive; inhibition [5]: inactive; inhibition [9]: inactive; inhibition [6]: inactive

**Q.** O=C(O)c1cc2ccccc2cc1O was tested. Which Activity [1] did it give?
**A.** Its Activity is “Active”.

**Q.** What about the inhibition [2] of the same molecule?
**A.** Its inhibition is “inactive”.

**Q.** And the Activity [3]?
**A.** Its Activity is “Active”.

**Q.** What about the Activity [4] of the same molecule?
**A.** The Activity was “Active”.
